This note sets out measurements from ChEMBL document CHEMBL5500386, “Design, synthesis and bioactivity evaluation of 4-hydroxycoumarin derivatives as potential anti-inflammatory agents against acute lung injury and colitis” (Eur J Med Chem, 2024).

Series [1] relates to J774.A1. In words: Inhibition of LPS-induced MAPK activation in mouse J774.A1 cells assessed as reduction in JNK phosphorylation at 5 to 20 uM pretreated for 2 hrs followed by LPS stimulation and measured after 30 mins by Western blot analysis. The series is classed as cell-based. Particulars: dose 5-20 µM, time 2.5 hrs. The method, boiled down: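 J774A.1 macrophages pretreated with 20, 10 or 5 μM for 2 h, then LPS 0.5 μg/mL for 30 min. RIPA lysates quantified by Bradford. 40 μg run on 12.5 % SDS-PAGE and transferred to PVDF. Blocked 1.5 h in BSA, primary antibody overnight at 4 °C, secondary 2 h at room temperature, detected by ECL.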

Series [2] in a line: Half life in male Sprague-Dawley rat at 1 mg/kg, iv measured upto 24 hrs by triple quadrupole mass spectrometric analysis. The class given is ADME, organism-based. Particulars: in vivo. In short, it runs like this: (§1)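 Male SD rats (8 weeks, 200 g ± 20 g), n = 3 per route. Oral: 10 mg/kg by gavage in 0.05 % DMSO/normal saline, tail-vein blood at 13 times from 10 min to 24 h. IV: 1 mg/kg tail vein in 5 % DMSO/30 % PEG400/65 % saline, 14 samples from 5 min to 24 h. Heparinised plasma precipitated with acetonitrile containing internal standard. Non-compartmental analysis on mean concentrations.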

For series [3], the system named is Mus musculus. The experiment in a line: Protection against LPS-induced C57BL/6 mouse model of acute lung injury assessed as reduction in thickening of the alveolar septum in lungs at 20 mg/kg, po administered 3 times for every 12 hrs followed by LPS stimulation at 5 mg/kg and measured after 6 hrs by H and E staining based analysis. As to conditions: time 30.0 hrs. The class given is functional, organism-based. The method, boiled down: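 LPS-induced ALI in C57BL/6 mice: 20 mg/kg orally three times at 12 h intervals, then intratracheal LPS 5 mg/kg, killed at 6 h. Lungs paraffin-embedded, cut into 5 μm sections and H&E stained. Viewed at ×20.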

A short description of series [4]: Acute toxicity in male ICR mouse assessed as histopathological changes in spleen at 500 to 1000 mg/kg, po administered daily for 10 days by H and E staining based analysis. The series is classed as organism-based. Particulars: in vivo, 240 h, dose 500-1000 mg/kg, time 10 day. The method, boiled down:
(§2)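 Male ICR mice (8 weeks, 30 g ± 2 g), acclimatised 1 week, randomised into 1000 mg/kg, 500 mg/kg and untreated control groups (n = 24 total). Dosed by daily gavage, compound dissolved in 0.5 % DMSO then added to normal saline. Body weight and behaviour recorded daily. Euthanised after 10 days; heart, liver, spleen, lung and kidney examined by H&E staining.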

Series [5] is described as follows: AUC (0 to t) in male Sprague-Dawley rat at 1 mg/kg, iv measured upto 24 hrs by triple quadrupole mass spectrometric analysis. The series is classed as ADME, organism-based. Particulars: in vivo. In short, it runs like this:
as §1

In series [6] the test system is Mus musculus. The experiment in a line: Protection against LPS-induced C57BL/6 mouse model of acute lung injury assessed as reduction in thickening of the alveolar septum at 20 mg/kg, po administered 3 times for every 12 hrs followed by LPS stimulation at 5 mg/kg and measured after 6 hrs by immunohistochemical staining based analysis. The series is classed as functional, organism-based. Particulars: time 30.0 hrs. In short, it runs like this:
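LPS-induced ALI in C57BL/6 mice: 20 mg/kg orally three times at 12 h intervals, then intratracheal LPS 5 mg/kg, lungs taken at 6 h. F4/80 IHC: xylene deparaffinisation, citrate pH 6 retrieval for 25 min, primary antibody at 4 °C for 12 h, secondary 1:2000, DAB and hematoxylin. Viewed at ×20.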

For series [7], the system named is J774.A1. In words: Antiinflammatory activity in LPS-induced mouse J774.A1 cells assessed as inhibition of IL-6 production pretreated for 30 mins followed by LPS stimulation and measured after 24 hrs by ELISA. The series is classed as functional, cell-based. The method, boiled down: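 Cells pretreated 30 min with a gradient of concentrations (2.5–10 μM range) or DMSO, then given LPS 0.5 μg/mL for 24 h. IL-6 in medium measured by ELISA and normalised to living cell number by MTT. Expressed as % of the LPS group, mean ± SEM of triplicates. IC50 taken from the concentration-response.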

In series [8] the test system is Mus musculus. The experiment in a line: Antiinflammatory activity in DSS-induced male C57BL/6 mouse model of inflammatory bowel disease assessed as reduction in F4/80 positive cell population in intestine at 20 mg/kg, IG administered with compound and DSS for 7 days followed by DSS replacement with distilled water for 3 days by immunohistochemistry staining based analysis. The class given is functional, organism-based. Particulars: time 10.0 day. In short, it runs like this:
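DSS colitis in C57BL/6 mice (2.5 % DSS for 7 days, then water for 3 days), 20 mg/kg po daily in DMSO/CMC-Na, n = 6. Colon fixed in 4 % formaldehyde. For IHC: deparaffinised in xylene, antigen retrieval by boiling in citrate buffer pH 6 for 25 min, primary antibody at 4 °C for 12 h, secondary 1:2000, then DAB with hematoxylin counterstain.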

The nature of series [9]: Acute toxicity in male ICR mouse assessed as histopathological changes in heart at 500 to 1000 mg/kg, po administered daily for 10 days by H and E staining based analysis. As to conditions: in vivo, 240 h, dose 500-1000 mg/kg, time 10 day. The class given is organism-based. The method, boiled down:
as §2

Activity calls are given as the source filed them. The calls are words filed in the database; no cut-off is given here.

Take `CC(=O)N1CCN(CCOc2cc(=O)oc3ccccc23)CC1`: the inhibition entry in series [1] is “inactive”. This molecule also showed a half-life in series [2] of 18.6 min. Besides, the result in series [3], in series [6] and in [8] was Active. The Activity entry in series [4] is “Non-Toxic”; in [7] (time 24.5 hrs), “Dose-Dependent Effect”; in series [9], “Non-Toxic”. In series [5], this molecule registered an AUC(0-t) at 24 h of 929 ng·h/mL. Moreover, the IC50 in [7] was found to be 4.57 µM.
